Measured values reported in the EternaBench riboswitch data.

System: MS2 coat protein
Test: apparent Kd, MS2 coat protein; higher = weaker binding; RNA-MaP array; FMN 200 µM where present
Procedure, shortened: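 In 100 mM Tris-HCl pH 7.5, 80 mM KCl, 4 mM MgCl2, BSA, DTT, yeast tRNA and Tween-20, SNAP-549-labelled MS2 coat protein was titrated from 0.7 or 1.5 nM, doubling to 3 µM, over designs transcribed by stalled E. coli RNA polymerase on Illumina sequencing-chip clusters. This was done first without ligand, then with ligand held constant. After green signal was normalised to red-channel RNA signal and control-cluster median Fmax, the apparent Kd was taken as the median of filtered per-cluster binding-curve fits.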

[1] = designed as: ON switch for flavin mononucleotide, no ligand
[2] = ligand present: flavin mononucleotide, designed as: ON switch for flavin mononucleotide
[3] = designed as: OFF switch for flavin mononucleotide, no ligand
[4] = ligand present: flavin mononucleotide, designed as: OFF switch for flavin mononucleotide

Sequence	apparent Kd [1] [nM]	apparent Kd [2] [nM]	apparent Kd [3] [nM]	apparent Kd [4] [nM]
GAGUGACACCAGAAGGGCCAGGAAAGAACACUGGUAGGAUAUGGAGCGCCCUCGUAACGACCGACAUGAGGAUCACCCAUGUCC	117	28.1		
GAGUGACAUGAGGAUCACCCAUGUGAGGAUAUCGGACGGACCUUGUUAGCUUCCGCCGCGAGAAGGCACAUCGG			208	34.5
GAUAGGACAGAGAAGGACAUAGCUAGAGAUACUAGCAUACGAACCUUUACAUGAGGAUCACCCAUGUAGGAUAUCUGUCCUAUC			5.43	6.78
GAUAGGACAGAGAAGGACAUAGCUAGAGAUACUAGCAUAUGAACCUUCACAUGAGGAUCACCCAUGUAGGAUAUCUGUCCUAUC			3.51	3.96
GAUCAACAUGAGGAUCACCCAUGUGAGGAUAUGAUACUAUGUACUUCGGUACAUAGUAUCAGAAGGCACAUAAA			67.9	218
GAUCAACAUGAGGAUCACCCAUGUGAGGAUAUGAUACUAUGUACUUCGGUACAUAGUAUCAGAAGGCACUAGGA			65.6	192
GAUCCUUCUGUUAGGAUAUGCUUUGGGCUUCCGCAGCAGAAGGAACAUGAGGAUCACCCAUGUUCGAUGCCGUC			60.4	59.9
GAUCUCGUCUAGAAGGUGUAAUAUAUAGUAGUACAAGGAUAUAGACAUGAGGAUCACCCAUGUCGUGCCUGGGCUCAUCUUAAA			5.92	7.64
GAUGGCGUCCAAGGAUAUCCUGACCGUUAACAUGAGGAUCACCCAUGUUGCCUAAAGGCGGCAUAGGAGAAGGUGGUACUCUGA	111	155		
GAUGUAUUCGUAGGAUAUCCGUCGCCACCGUGUGGAGAAGGACGAACAUGAGGAUCACCCAUGUAUCAUGGUGUAGACACUUUC			142	190
GAUUAACAUGAGGAUCACCCAUGUGAGGAUAUGGACUGGCUCACUUUCCGAUUCGGGUCUAGAAGGCGCAUCUU			33.5	33.2
GAUUAAUGCAAGGAUAUGCUAUUAAUUUAUUUUGCAGAAGGUGCAACAUGAGGAUCACCCAUGUUGGAGGGUAU			22.3	33.4
GAUUAAUGCAAGGAUAUGCUAUUAUUUUAUUUUGCAGAAGGUGCAACAUGAGGAUCACCCAUGUUGGAGGGUAU			19.8	29.8
GAUUACAAGUAAGGAUAUGUAUAUGAAACAUAUACAGAAGGUACAUGAGGAUCACCCAUGUUCUUGCAAAGCGAAUAUGUAAUC			17.3	21
GAUUCACAUGAGGAUCACCCAUGUGAGGAUAUAGUGCAGGAGGUGAAUGUCCACCUCUCUAGAAGGCACACGGG			22.3	23.6
GAUUGAAAAGGAUAUACAUGAGGAUCACCCAUGUGCUUCAGCUAGGAGACUAGCAUUGGUAGAAGGUUUUAAUC			22.2	43.9
GAUUGACAUGAGGAUCACCCAUGUGAGGAUAUCGGCCGGACCUUGUUAGCUUCCACCGCGAGAAGGCACAUCGG			19.7	21.3
GAUUUCGCAUGAGGAUAUGCUCGCAUUUCAAGAGCAGAAGGUAUGUCAUUAGACAUGAGGAUCACCCAUGUAGUUAAGAUUGAA	186	34.9		
GAUUUCUCAUGAGGAUAUGCUCGCAUUUCAAGAGCAGAAGGUAUGUCAUUAGACAUGAGGAUCACCCAUGUAGUUAAGAUUGAA	72	44.7		
GCAAGGCAUGUAGGAUAUCGAGCUCAAAGAGCUCGAGAAGGACAUGAGGAUCACCCAUGUGCUCACAGACAGUGAGCGCCAUGC			35.4	114
GCAAUGUAAGGAUAUUCGGAGUCCUGCCGGGCAGGUAGGUUGGAGAAGGUACAUGAGGAUCACCCAUGUGAGCC			48.6	170
GCACAUGAUACAGGAUAUGUUUUGGAUUUUAUAUUCAGUUAUAUAAUAUUUACAGAAGGGUAUACAUGAGGAUCACCCAUGUGC			61.1	30.8
GCACGAGACUAAGGAUAUGGAGUGUCUACAUUAAACAUGAGGAUCACCCAUGUAGAGAGUACGAUUCAGAAGGUAGAGACGUGC	48.6	22.1		
GCACGAGACUAAGGAUAUGGUGUACCUACAUGAAACAUGAGGAUCACCCAUGUAGUAAGUAUGAUUCAGAAGGUAGAGACGUGC	30.4	18.3		
GCACGGCAUGUAGGAUAUCGAGCGCCGGGCGCUCGAGAAGGACAUGAGGAUCACCCAUGUACUCUCAGUGAGAGAGUGCUGUGC			18.7	31.8
GCACGGCAUGUAGGAUAUCGAGCGCCGGGCGCUCGAGAAGGACAUGAGGAUCACCCAUGUAUUCUCAGUGAGAGAGUGCUGUGC			36.1	55.9
GCACGGCAUGUAGGAUAUCGAGCUCCGGGAGCUCGAGAAGGACAUGAGGAUCACCCAUGUGCUCACAGUGAGUGAGCGCUGUGC			23.9	93.5
GCACUGACAGGAUAUACAUGAGGAUCACCCAUGUGACCCUUAGAGUACUCGCGUACUCGUAGAAGGGUCUGUGC			36	105

Sequence	apparent Kd [1] [nM]	apparent Kd [2] [nM]	apparent Kd [3] [nM]	apparent Kd [4] [nM]
GCACUGGAUGUAGGAUAUCAGGACGAUAAGUCCUGAGAAGGACAUGAGGAUCACCCAUGUAAACUCAACCAGUGCUAUAAUAUA			15.2	22.8
GCACUUAAAAUUGAACCGUUUCGAACAUGAGGAUCACCCAUGUAGGAUAUGCUAAAAGUUGUGAUGCAGAAGGACAAUAAGUGC			6.82	6.67
GCAGACGUAGUGAGGAUAUGCUCUACCUCGGUAGAGCAGAAGGCACAUGAGGAUCACCCAUGUGGUUCCUCUGC			19.1	80.9
GCAGCACUGUUUUACAUGAGGAUCACCCAUGUCGAUUGUUAUGAGGAUAUGCAUCGUAUGAAGAUGCAGAAGGCAUUGUGCUGC	8.32	5.48		
GCAGGCAACGAGAAGGGAGUACAUGAGGAUCACCCAUGUGUCCUCUGCGGCUCAGGAUAUCGCCCUGGGAAAGGUAAGCCUUAA			39.7	176
GCAGGCUGCUCUGAAGCUACAUUCGAGGAUAUGAUCCAAGACAUGAGGAUCACCCAUGUAGAAGAUCAGAAGGCGAUGGCUAGG	89.8	9.77		
GCAGGCUUCGAGAAGGACAUGAGGAUCACCCAUGUGCGUGUGAAGCAGCCGUGAGGCUGCAUCAUGUAGGAUAUCGGAGUCUGA			74.5	500
GCAGGCUUCGAGAAGGACAUGAGGAUCACCCAUGUGCGUGUGAAGCAGCCGUGAGGCUGCAUCAUGUAGGAUAUCGGAGUCUGC			70.8	573
GCAUCACAUGAGGAUCACCCAUGUCUUCGGAGUCGAGGAUAUGGUCACUGUAAACAGUGGCCAGAAGGCGAGGUGC	67.6	38.3		
GCAUCCUGGUAGAAGGGACAUCGGCUGGUAAGCAUCAUCUCCUUCUCACAUGAGGAUCACCCAUGUCAGGAUAUACCAGGACGC			12.3	42.1
GCAUGACAAAGUCAUGCAUUACGAACAUGAGGAUCACCCAUGUAGGAUAUGCUACUCAAAGAGUAGCAGAAGGACAUGUGUCUU			32.7	158
GCAUGCAAGUAGAAGGGCAGAUAUUUUGAUACUGCAGGAUAUGCAGAAUCAUAUCCACAUGAUAACAUGAGGAUCACCCAUGUA			33.7	26.1
GCAUGCAUAGCGAUAUGAUCGAGAGAUCAUGUCGCUAAAUUUAGAAGGACAUGAGGAUCACCCAUGUAGGAUAUGGGAGCAUGC	11.7	7.72		
GCAUGCGAUAAUAUGUCUGAGGGCAGAAGGCACAUGAGGAUCACCCAUGUAACGAUCUCUUCAAGUGAGGAUAUGUGCUCAUUG			34	85.2
GCAUGGAAAGUGAGGAUAUACCACUGGAUACAGUGGUAGAAGGCACAUGAGGAUCACCCAUGUCUCUACCAUGC			13.6	30.8
GCAUGGUGAGGAUAUGCAGAAGGGCAACGGUCAUCAUGACUACAUGAGGAUCACCCAUGUAGAAGGCACACAUG			44.3	54.8
GCAUUGUAAGGAUAUACGUGCAAAGUUUUCGCUGUAAGUCGACAUGAGGAUCACCCAUGUAGAAGGUAUAUGGU			24	24.1
GCAUUUGAGCAGGAUAUAGCCUGAACAUAAUGGUUAGAAGGGCUCACAUGAGGAUCACCCAUGUGGUGUCCUAA			12.8	36
GCCAGAGCAGGAUAUCUAAUAUGUCACAUGAGGAUCACCCAUGUCCAGCGAAAGCUGGAGGGAGAAGGGCUCUGGC			65.6	24.4
GCCAGAGCAGGAUAUUCAAUAAUUCACAUGAGGAUCACCCAUGUCCAGCGAAAGCUGGAAGGAGAAGGGCUCUGGC			16.3	13.7
GCCAGCUCGUGAGGAUAUACAACACUGCUUCGGCAGUGUAUUAAGAUCACAUGAGGAUCACCCAUGUAGAAGGCACGAGCUGAU			13.8	261
GCCAGGAUGUAAGGAUAUGCUGAGGAUAACUCAGCAGAAGGUACAUGAGGAUCACCCAUGUAAUCCUAAUAAUAAUAACCUGGC			11.5	17.4
GCCAGGUGGGUAGGAUAUGGCUAUGUCUCAUUGCUAGAAGGACCAACUGCUACAUGAGGAUCACCCAUGUCGUAGUGCACCCGG	78.9	25.4		
GCCAGUUAUGUAGGAUAUGCGCGGCGAGCCUGUGCAGAAGGACAUGAGGAUCACCCAUGUGUUGCGGUCUGAGUACUGAUCGCC			32.9	208
GCCAUCACAUGAGGAUAUGCUCCCGUUUCGGGAGCAGAAGGCAUGUCAUAAGACAUGAGGAUCACCCAUGUAUUUAAGAUGGCA	227	9.52		
GCCAUCGCAUGAGGAUAUGCUCCCGUUUCGGGAGCAGAAGGCAUGUCACAAGACAUGAGGAUCACCCAUGUAGUUAUGAUGGCA	221	8.6		
GCCAUCGCAUGAGGAUAUGCUCCCGUUUCGGGAGCAGAAGGCAUGUCAUAAGACAUGAGGAUCACCCAUGUAGAUAAGAUGGCA	310	11.4		
